The text below walks through data of ChEMBL document CHEMBL3286200, “Design and green synthesis of 2-(diarylalkyl)aminobenzothiazole derivatives and their dual activities as angiotensin converting enzyme inhibitors and calcium channel blockers” (Eur J Med Chem, 2014).

Each structure is given as a SMILES string. The source made the active and inactive calls. No cut-off for these calls is given here.

The species entered for the first assay is Rattus norvegicus. Description: Inhibition of voltage-dependent calcium channel in Sprague-Dawley rat thoracic aorta assessed as inhibition of CaCl2-induced contraction at […] by isometric force transducer. It is filed as tissue-based. In a few lines: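 Isolated rat aortic rings hung on steel hooks in a water-jacketed organ bath of oxygenated KHB at 37 °C. Resting tension 1 g, equilibration about 30 min. Rings precontracted with […], with buffer changed every 15 min. Tissue preincubated with test agent, then cumulative calcium concentration–response curve (10^-3 to 10^-1 M) recorded as isometric tension.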
In the case of `COC(=O)C1=C(C)NC(C)=C(C(=O)OC)C1c1ccccc1[N+](=O)[O-]`, the inhibition (commonly the drop in the measured response relative to a control, in per cent) was “Active”.

A further assay deals with T1, Angiotensin-converting enzyme (Oryctolagus cuniculus, UniProt P12822).
T1 sequence (P12822 whole entry): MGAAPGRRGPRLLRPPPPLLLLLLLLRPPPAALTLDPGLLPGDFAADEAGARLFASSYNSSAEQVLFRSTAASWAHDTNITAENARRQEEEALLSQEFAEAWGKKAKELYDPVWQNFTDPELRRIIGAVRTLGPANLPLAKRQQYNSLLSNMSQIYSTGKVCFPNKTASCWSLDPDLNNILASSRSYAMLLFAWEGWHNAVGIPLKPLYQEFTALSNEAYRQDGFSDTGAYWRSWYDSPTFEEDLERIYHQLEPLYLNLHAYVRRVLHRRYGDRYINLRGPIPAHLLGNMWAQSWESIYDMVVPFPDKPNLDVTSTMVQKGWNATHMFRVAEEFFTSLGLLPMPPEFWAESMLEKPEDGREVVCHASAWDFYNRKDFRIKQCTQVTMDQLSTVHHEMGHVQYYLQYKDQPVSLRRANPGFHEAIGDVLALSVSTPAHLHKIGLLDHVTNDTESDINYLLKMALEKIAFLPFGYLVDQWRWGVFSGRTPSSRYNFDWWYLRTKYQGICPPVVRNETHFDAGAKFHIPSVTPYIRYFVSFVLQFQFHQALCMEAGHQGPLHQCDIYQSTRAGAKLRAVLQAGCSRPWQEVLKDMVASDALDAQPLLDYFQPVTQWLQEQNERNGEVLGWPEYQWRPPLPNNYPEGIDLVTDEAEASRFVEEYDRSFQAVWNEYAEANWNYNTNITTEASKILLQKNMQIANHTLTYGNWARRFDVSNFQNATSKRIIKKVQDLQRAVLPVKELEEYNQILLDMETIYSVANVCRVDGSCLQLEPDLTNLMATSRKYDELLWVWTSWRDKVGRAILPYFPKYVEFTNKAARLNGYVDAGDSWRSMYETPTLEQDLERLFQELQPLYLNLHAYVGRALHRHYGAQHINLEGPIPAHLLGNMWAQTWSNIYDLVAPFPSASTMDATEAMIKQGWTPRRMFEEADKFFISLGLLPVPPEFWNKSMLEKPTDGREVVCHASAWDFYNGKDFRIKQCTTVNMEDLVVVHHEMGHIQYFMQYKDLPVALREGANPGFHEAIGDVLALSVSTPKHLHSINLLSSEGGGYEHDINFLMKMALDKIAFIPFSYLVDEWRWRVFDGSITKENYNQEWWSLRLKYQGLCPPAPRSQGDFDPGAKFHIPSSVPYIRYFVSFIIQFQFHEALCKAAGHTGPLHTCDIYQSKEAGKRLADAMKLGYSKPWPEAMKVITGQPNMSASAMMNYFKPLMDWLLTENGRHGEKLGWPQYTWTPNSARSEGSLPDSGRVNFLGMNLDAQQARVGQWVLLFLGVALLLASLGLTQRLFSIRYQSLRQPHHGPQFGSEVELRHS
Description: Inhibition of rabbit lung ACE assessed as inhibition of hippuryl-histidyl-leucine substrate hydrolysis pretreated for 10 mins followed by addition of 5 mM HHL substrate for 30 mins measured as hippuric acid release. In a few lines:
(§1)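 Reaction started with […] of 5 mM HHL; released hippuric acid read as yellow colour at 410 nm. Inhibition% = 100 − (T/C)×100; IC50 from percentage-inhibition versus concentration curves.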
As for `O=C(/C=C/c1ccc(O)c(O)c1)c1ccc(O)cc1O` [BUTEIN], the IC50 (usually the point on the concentration scale where inhibition reaches its midpoint) is 730 µM. Still for that read-out and setting: next, `COc1ccc(C(Nc2nc3c(Cl)cccc3s2)c2c(O)ccc3ccccc23)cc1` (stereo not given): 0.607 µM; `COc1ccc(C(Nc2nc3ccccc3s2)c2c(O)ccc3ccccc23)cc1` (stereo not given): 0.837 µM.

Tested on in the next assay: not listed separately
The experiment in a line: (§2) Inhibition of voltage-dependent calcium channel in Sprague-Dawley rat thoracic aorta assessed as inhibition of CaCl2-induced contraction by isometric force transducer. Format: tissue-based. In a few lines:
(§3)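 Rat aortic rings held at 37 °C in 25 mL oxygenated KHB in an organ bath, under 1 g resting tension, equilibrated about 30 min. Isometric tension recorded by force transducer. Initial contraction with phenylephrine 1 mM, buffer changed every 15 min. After preincubation with test agent, a cumulative calcium concentration-response curve (10^-3 to 10^-1 M) was recorded.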
As for `COc1ccc(C(Nc2nc3c(Cl)cccc3s2)c2c(O)ccc3ccccc23)cc1` (stereo not given), the concentration for half-maximal inhibition (IC50) was 50 µM. On the same count and under the same terms, next, `COc1ccc(C(Nc2nc3ccccc3s2)c2c(O)ccc3ccccc23)cc1` (stereo not given): 3 µM.

A further assay is filed under the species Rattus norvegicus. The description is as §2. Format: tissue-based. In a few lines: as §3
As to `Oc1ccc2ccccc2c1C(Nc1nc2ccccc2s1)c1cccc(Cl)c1` (stereo not given), the inhibition result was “Dose-dependent effect”. `Cc1ccc(C(Nc2nc3c(Cl)cccc3s2)c2c(O)ccc3ccccc23)cc1` (stereo not given): the inhibition result was “Dose-dependent effect”.

In the case of `Oc1ccc2ccccc2c1C(Nc1nc2ccccc2s1)c1cccc(Oc2ccccc2)c1` (stereo not given), the inhibition entry is “Dose-dependent effect”.

Regarding `COc1cc(C(Nc2nc3ccccc3s2)c2c(O)ccc3ccccc23)cc(OC)c1OC` (stereo not given), the inhibition result was “Dose-dependent effect”. On the same count and under the same terms, next, `N#Cc1ccc(C(Nc2nc3ccccc3s2)c2c(O)ccc3ccccc23)cc1` (stereo not given): “Dose-dependent effect”. Consider `Cc1cccc2sc(NC(c3ccc(Cl)c(Cl)c3)c3c(O)ccc4ccccc34)nc12` (stereo not given), for which the inhibition entry was “Dose-dependent effect”. As to `Oc1ccc2ccccc2c1C(Nc1nc2ccccc2s1)c1ccccc1` (stereo not given), the inhibition entry was “Dose-dependent effect”. Regarding `Oc1ccc2ccccc2c1C(Nc1nc2ccc(Cl)cc2s1)c1ccc(Cl)c(Cl)c1` (stereo not given), the inhibition entry was “Dose-dependent effect”.

Take `Oc1ccc2ccccc2c1C(Nc1nc2c(Cl)cccc2s1)c1ccccc1` (stereo not given): the inhibition entry was “Dose-dependent effect”.

For `Oc1ccc2ccccc2c1C(Nc1nc2ccccc2s1)c1ccc2ccccc2c1` (stereo not given), the inhibition entry is “Dose-dependent effect”.

`Oc1ccc2ccccc2c1C(Nc1nc2ccc(Cl)cc2s1)c1ccc(Br)cc1` (stereo not given): the inhibition result was “Dose-dependent effect”. Same read-out and setting: for `Oc1ccc2ccccc2c1C(Nc1nc2ccc(Cl)cc2s1)c1ccccc1` (stereo not given) the value was “Dose-dependent effect”.

With `Oc1ccc2ccccc2c1C(Nc1nc2ccccc2s1)c1ccc(Cl)cc1Cl` (stereo not given), the inhibition result was “Dose-dependent effect”. Still for that read-out and setting: for `Oc1ccc2ccccc2c1C(Nc1nc2ccccc2s1)c1ccccc1Cl` (stereo not given) the value was “Dose-dependent effect”.

For the compound `COc1ccc(C(Nc2nc3ccccc3s2)c2c(O)ccc3ccccc23)c(OC)c1` (stereo not given), the inhibition result is “Dose-dependent effect”. Still for that read-out and setting: for `Oc1ccc2ccccc2c1C(Nc1nc2c(Cl)cccc2s1)c1cccc(Cl)c1` (stereo not given) the value was “Dose-dependent effect”. Still for that read-out and setting: next, `Oc1ccc2ccccc2c1C(Nc1nc2c(Cl)cccc2s1)c1ccc(Cl)c(Cl)c1` (stereo not given): “Dose-dependent effect”; `Oc1ccc2ccccc2c1C(Nc1nc2ccccc2s1)c1ccc(F)cc1` (stereo not given): “Dose-dependent effect”. For the compound `Oc1ccc2ccccc2c1C(Nc1nc2c(Cl)cccc2s1)c1ccc2ccccc2c1` (stereo not given), the inhibition result is “Dose-dependent effect”. `CN(C)c1ccc(C(Nc2nc3ccccc3s2)c2c(O)ccc3ccccc23)cc1` (stereo not given): the inhibition result was “Dose-dependent effect”.

With `Oc1ccc2ccccc2c1C(Nc1nc2c(Cl)cccc2s1)c1ccc(Br)cc1` (stereo not given), the inhibition entry is “Dose-dependent effect”.

In the case of `Oc1ccc2ccccc2c1C(Nc1nc2ccccc2s1)c1ccc(C(F)(F)F)cc1` (stereo not given), the inhibition entry was “Dose-dependent effect”. `Oc1ccc2ccccc2c1C(Nc1nc2c(Cl)cccc2s1)c1cccc(Oc2ccccc2)c1` (stereo not given): the inhibition entry was “Dose-dependent effect”. On the same count and under the same terms, for `Oc1ccc2ccccc2c1C(Nc1nc2ccccc2s1)c1ccc(Cl)c(Cl)c1` (stereo not given) the value was “Dose-dependent effect”; for `COc1ccc(C(Nc2nc3c(Cl)cccc3s2)c2c(O)ccc3ccccc23)cc1` (stereo not given), “Dose-dependent effect”; for `COc1cc(C(Nc2nc3c(Cl)cccc3s2)c2c(O)ccc3ccccc23)cc(OC)c1OC` (stereo not given), “Dose-dependent effect”. The same measure, in the same setting: for `CC(C)c1ccc(C(Nc2nc3ccccc3s2)c2c(O)ccc3ccccc23)cc1` (stereo not given) the value was “Dose-dependent effect”; for `Oc1ccc2ccccc2c1C(Nc1nc2ccccc2s1)c1cc(F)ccc1Br` (stereo not given), “Dose-dependent effect”. On the same count and under the same terms, for `COc1ccc(C(Nc2nc3ccccc3s2)c2c(O)ccc3ccccc23)cc1OC` (stereo not given) the value was “Dose-dependent effect”. As for `Oc1ccc2ccccc2c1C(Nc1nc2c(Cl)cccc2s1)c1ccc(Cl)cc1Cl` (stereo not given), the inhibition result is “Dose-dependent effect”. Still for that read-out and setting: next, `Oc1ccc2ccccc2c1C(Nc1nc2ccccc2s1)c1cccc(F)c1` (stereo not given): “Dose-dependent effect”; `Oc1ccc2ccccc2c1C(Nc1nc2ccccc2s1)c1cccc(Br)c1` (stereo not given): “Dose-dependent effect”; `CN(C)c1ccc(C(Nc2nc3c(Cl)cccc3s2)c2c(O)ccc3ccccc23)cc1` (stereo not given): “Dose-dependent effect”.

Take `Oc1ccc2ccccc2c1C(Nc1nc2ccccc2s1)c1cccc(Cl)c1Cl` (stereo not given): the inhibition result is “Dose-dependent effect”.

In the case of `COc1ccc(C(Nc2nc3ccccc3s2)c2c(O)ccc3ccccc23)cc1` (stereo not given), the inhibition entry is “Dose-dependent effect”. Still for that read-out and setting: for `Cc1ccc(C(Nc2nc3ccc(Cl)cc3s2)c2c(O)ccc3ccccc23)cc1` (stereo not given) the value was “Dose-dependent effect”; for `Oc1ccc2ccccc2c1C(Nc1nc2ccccc2s1)c1ccc(Cl)cc1` (stereo not given), “Dose-dependent effect”; for `Cc1ccc(C(Nc2nc3ccccc3s2)c2c(O)ccc3ccccc23)cc1` (stereo not given), “Dose-dependent effect”. On the same count and under the same terms, for `CC(c1ccccc1)C(Nc1nc2ccccc2s1)c1c(O)ccc2ccccc12` (stereo not given) the value was “Dose-dependent effect”; for `Oc1ccc2ccccc2c1C(Nc1nc2ccccc2s1)c1ccc(Br)cc1` (stereo not given), “Dose-dependent effect”; for `Oc1ccc2ccccc2c1C(Nc1nc2c(Cl)cccc2s1)c1ccc(F)cc1` (stereo not given), “Dose-dependent effect”. With `Oc1ccc2ccccc2c1C(Nc1nc2ccccc2s1)c1ccc(F)c(F)c1` (stereo not given), the inhibition entry was “Dose-dependent effect”.

Another assay has as its target T2, Angiotensin-converting enzyme (Oryctolagus cuniculus) (UniProt P12822).
T2 sequence (whole entry): T1 sequence (P12822 whole entry)
Description: Inhibition of rabbit lung ACE assessed as inhibition of hippuryl-histidyl-leucine substrate hydrolysis at 1 uM pretreated for 10 mins followed by addition of 5 mM HHL substrate for 30 mins measured as hippuric acid release. An outline of the steps: as §1
For the compound `COc1ccc(C(Nc2nc3c(Cl)cccc3s2)c2c(O)ccc3ccccc23)cc1` (stereo not given), the inhibition was found to be 80.1%. Still for that read-out and setting: for `COc1ccc(C(Nc2nc3ccccc3s2)c2c(O)ccc3ccccc23)cc1` (stereo not given) the value was 61.8%.
